Experimental data from ChEMBL document CHEMBL5058577, “EUbOPEN Chemogenomics Library 2 (Multiplex)” (2022).

Test system: Fibroblast
Assay: Multiplex assay against human fibroblast
Assay type: toxicity, cell-based
In short: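 Hoechst33342, BioTracker Green Microtubule Cytoskeleton Dye, MitoTracker Red and Annexin V Alexa Fluor 680 were added to live cells at seeding, and imaging on a CQ1 microscope at 37°C and 5% CO2 followed compound addition. Gating by CellPathfinder machine learning separated cells into Hoechst high-intensity objects or normal cells, then normal cells into healthy, pyknosed or fragmented nuclei, then pyknosed cells into mitotic or apoptotic. Per cents of healthy-nucleus cells are reported for the tubulin, mitochondrial-mass and membrane-permeability phenotypes.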

[1] = 12 h, 1 µM, compound concentration 1 uM, replicate 1
[2] = 12 h, 1 µM, compound concentration 1 uM, replicate 2
[3] = 12 h, 10 µM, compound concentration 10 uM, replicate 1
[4] = 12 h, 10 µM, compound concentration 10 uM, replicate 2
[5] = 24 h, 1 µM, compound concentration 1 uM, replicate 1
[6] = 24 h, 1 µM, compound concentration 1 uM, replicate 2
[7] = 24 h, 10 µM, compound concentration 10 uM, replicate 1
[8] = 24 h, 10 µM, compound concentration 10 uM, replicate 2
[9] = 48 h, 1 µM, compound concentration 1 uM, replicate 1
[10] = 48 h, 1 µM, compound concentration 1 uM, replicate 2
[11] = 48 h, 10 µM, compound concentration 10 uM, replicate 1
[12] = 48 h, 10 µM, compound concentration 10 uM, replicate 2

Cc1ccc(C(C)(O)c2nc3ccccc3s2)c(C)c1 (centres undefined)
Population Apoptotic (%) [1]: 50% | Population Fragmented Nuclei (%) [1]: 8% | Population Healthy Nuclei (%) [1]: 78% | Population Hoechst High Intensity Objects (%) [1]: 0% | Population Membrane Permeable-Phenotype (%) [1]: 0% | Population Mitochondria Different-Phenotype (%) [1]: 5% | Population Mitotic Cells (%) [1]: 50% | Population Normal (%) [1]: 99% | Population Pyknosed Nuclei (%) [1]: 12% | Population Tubulin-Different-Phenotype (%) [1]: 29% | Total Cell Count [1]: 125 | Population Apoptotic (%) [2]: 44% | Population Fragmented Nuclei (%) [2]: 22% | Population Healthy Nuclei (%) [2]: 48% | Population Hoechst High Intensity Objects (%) [2]: 5% | Population Membrane Permeable-Phenotype (%) [2]: 3% | Population Mitochondria Different-Phenotype (%) [2]: 6% | Population Mitotic Cells (%) [2]: 56% | Population Normal (%) [2]: 95% | Population Pyknosed Nuclei (%) [2]: 29% | Population Tubulin-Different-Phenotype (%) [2]: 36% | Total Cell Count [2]: 180 | Population Apoptotic (%) [3]: 44% | Population Fragmented Nuclei (%) [3]: 11% | Population Healthy Nuclei (%) [3]: 72% | Population Hoechst High Intensity Objects (%) [3]: 1% | Population Membrane Permeable-Phenotype (%) [3]: 0% | Population Mitochondria Different-Phenotype (%) [3]: 5% | Population Mitotic Cells (%) [3]: 56% | Population Normal (%) [3]: 98% | Population Pyknosed Nuclei (%) [3]: 16% | Population Tubulin-Different-Phenotype (%) [3]: 24% | Total Cell Count [3]: 153 | Population Apoptotic (%) [4]: 22% | Population Fragmented Nuclei (%) [4]: 31% | Population Healthy Nuclei (%) [4]: 43% | Population Hoechst High Intensity Objects (%) [4]: 7% | Population Membrane Permeable-Phenotype (%) [4]: 15% | Population Mitochondria Different-Phenotype (%) [4]: 6% | Population Mitotic Cells (%) [4]: 77% | Population Normal (%) [4]: 92% | Population Pyknosed Nuclei (%) [4]: 25% | Population Tubulin-Different-Phenotype (%) [4]: 60% | Total Cell Count [4]: 149 | Population Apoptotic (%) [5]: 31% | Population Fragmented Nuclei (%) [5]: 13% | Population Healthy Nuclei (%) [5]: 73% | Population Hoechst High Intensity Objects (%) [5]: 0% | Population Membrane Permeable-Phenotype (%) [5]: 2% | Population Mitochondria Different-Phenotype (%) [5]: 7% | Population Mitotic Cells (%) [5]: 68% | Population Normal (%) [5]: 99% | Population Pyknosed Nuclei (%) [5]: 13% | Population Tubulin-Different-Phenotype (%) [5]: 22% | Total Cell Count [5]: 139 | Population Apoptotic (%) [6]: 47% | Population Fragmented Nuclei (%) [6]: 25% | Population Healthy Nuclei (%) [6]: 54% | Population Hoechst High Intensity Objects (%) [6]: 5% | Population Membrane Permeable-Phenotype (%) [6]: 11% | Population Mitochondria Different-Phenotype (%) [6]: 5% | Population Mitotic Cells (%) [6]: 52% | Population Normal (%) [6]: 94% | Population Pyknosed Nuclei (%) [6]: 20% | Population Tubulin-Different-Phenotype (%) [6]: 43% | Total Cell Count [6]: 173 | Population Apoptotic (%) [7]: 55% | Population Fragmented Nuclei (%) [7]: 13% | Population Healthy Nuclei (%) [7]: 74% | Population Hoechst High Intensity Objects (%) [7]: 4% | Population Membrane Permeable-Phenotype (%) [7]: 3% | Population Mitochondria Different-Phenotype (%) [7]: 6% | Population Mitotic Cells (%) [7]: 44% | Population Normal (%) [7]: 95% | Population Pyknosed Nuclei (%) [7]: 12% | Population Tubulin-Different-Phenotype (%) [7]: 24% | Total Cell Count [7]: 152 | Population Apoptotic (%) [8]: 38% | Population Fragmented Nuclei (%) [8]: 27% | Population Healthy Nuclei (%) [8]: 46% | Population Hoechst High Intensity Objects (%) [8]: 6% | Population Membrane Permeable-Phenotype (%) [8]: 12% | Population Mitochondria Different-Phenotype (%) [8]: 9% | Population Mitotic Cells (%) [8]: 61% | Population Normal (%) [8]: 93% | Population Pyknosed Nuclei (%) [8]: 25% | Population Tubulin-Different-Phenotype (%) [8]: 61% | Total Cell Count [8]: 143 | Population Apoptotic (%) [9]: 33% | Population Fragmented Nuclei (%) [9]: 16% | Population Healthy Nuclei (%) [9]: 73% | Population Hoechst High Intensity Objects (%) [9]: 4% | Population Membrane Permeable-Phenotype (%) [9]: 0% | Population Mitochondria Different-Phenotype (%) [9]: 3% | Population Mitotic Cells (%) [9]: 66% | Population Normal (%) [9]: 95% | Population Pyknosed Nuclei (%) [9]: 9% | Population Tubulin-Different-Phenotype (%) [9]: 16% | Total Cell Count [9]: 129 | Population Apoptotic (%) [10]: 50% | Population Fragmented Nuclei (%) [10]: 28% | Population Healthy Nuclei (%) [10]: 57% | Population Hoechst High Intensity Objects (%) [10]: 3% | Population Membrane Permeable-Phenotype (%) [10]: 5% | Population Mitochondria Different-Phenotype (%) [10]: 6% | Population Mitotic Cells (%) [10]: 50% | Population Normal (%) [10]: 96% | Population Pyknosed Nuclei (%) [10]: 14% | Population Tubulin-Different-Phenotype (%) [10]: 39% | Total Cell Count [10]: 174 | Population Apoptotic (%) [11]: 53% | Population Fragmented Nuclei (%) [11]: 22% | Population Healthy Nuclei (%) [11]: 68% | Population Hoechst High Intensity Objects (%) [11]: 7% | Population Membrane Permeable-Phenotype (%) [11]: 2% | Population Mitochondria Different-Phenotype (%) [11]: 6% | Population Mitotic Cells (%) [11]: 46% | Population Normal (%) [11]: 92% | Population Pyknosed Nuclei (%) [11]: 9% | Population Tubulin-Different-Phenotype (%) [11]: 27% | Total Cell Count [11]: 156 | Population Apoptotic (%) [12]: 43% | Population Fragmented Nuclei (%) [12]: 34% | Population Healthy Nuclei (%) [12]: 53% | Population Membrane Permeable-Phenotype (%) [12]: 7% | Population Mitochondria Different-Phenotype (%) [12]: 7% | Population Mitotic Cells (%) [12]: 56% | Population Pyknosed Nuclei (%) [12]: 12% | Population Tubulin-Different-Phenotype (%) [12]: 64% | Total Cell Count [12]: 143

CN(C)c1ccnc2sc3c(=O)n(N4CCCCCC4)cnc3c12
Population Apoptotic (%) [1]: 42% | Population Fragmented Nuclei (%) [1]: 17% | Population Healthy Nuclei (%) [1]: 64% | Population Hoechst High Intensity Objects (%) [1]: 3% | Population Membrane Permeable-Phenotype (%) [1]: 1% | Population Mitochondria Different-Phenotype (%) [1]: 3% | Population Mitotic Cells (%) [1]: 57% | Population Normal (%) [1]: 96% | Population Pyknosed Nuclei (%) [1]: 18% | Population Tubulin-Different-Phenotype (%) [1]: 29% | Total Cell Count [1]: 144 | Population Apoptotic (%) [2]: 30% | Population Fragmented Nuclei (%) [2]: 28% | Population Healthy Nuclei (%) [2]: 51% | Population Hoechst High Intensity Objects (%) [2]: 6% | Population Membrane Permeable-Phenotype (%) [2]: 10% | Population Mitotic Cells (%) [2]: 70% | Population Normal (%) [2]: 93% | Population Pyknosed Nuclei (%) [2]: 19% | Population Tubulin-Different-Phenotype (%) [2]: 44% | Total Cell Count [2]: 162 | Population Apoptotic (%) [3]: 44% | Population Fragmented Nuclei (%) [3]: 14% | Population Healthy Nuclei (%) [3]: 58% | Population Hoechst High Intensity Objects (%) [3]: 5% | Population Membrane Permeable-Phenotype (%) [3]: 1% | Population Mitochondria Different-Phenotype (%) [3]: 14% | Population Mitotic Cells (%) [3]: 55% | Population Normal (%) [3]: 94% | Population Pyknosed Nuclei (%) [3]: 27% | Population Tubulin-Different-Phenotype (%) [3]: 75% | Total Cell Count [3]: 141 | Population Apoptotic (%) [4]: 49% | Population Fragmented Nuclei (%) [4]: 31% | Population Healthy Nuclei (%) [4]: 30% | Population Hoechst High Intensity Objects (%) [4]: 7% | Population Membrane Permeable-Phenotype (%) [4]: 12% | Population Mitotic Cells (%) [4]: 50% | Population Normal (%) [4]: 92% | Population Pyknosed Nuclei (%) [4]: 38% | Total Cell Count [4]: 145 | Population Apoptotic (%) [5]: 48% | Population Fragmented Nuclei (%) [5]: 11% | Population Healthy Nuclei (%) [5]: 67% | Population Hoechst High Intensity Objects (%) [5]: 3% | Population Membrane Permeable-Phenotype (%) [5]: 0% | Population Mitochondria Different-Phenotype (%) [5]: 3% | Population Mitotic Cells (%) [5]: 51% | Population Normal (%) [5]: 96% | Population Pyknosed Nuclei (%) [5]: 21% | Population Tubulin-Different-Phenotype (%) [5]: 27% | Total Cell Count [5]: 143 | Population Apoptotic (%) [6]: 50% | Population Fragmented Nuclei (%) [6]: 24% | Population Healthy Nuclei (%) [6]: 55% | Population Hoechst High Intensity Objects (%) [6]: 2% | Population Membrane Permeable-Phenotype (%) [6]: 10% | Population Mitochondria Different-Phenotype (%) [6]: 2% | Population Mitotic Cells (%) [6]: 50% | Population Normal (%) [6]: 97% | Population Pyknosed Nuclei (%) [6]: 19% | Population Tubulin-Different-Phenotype (%) [6]: 49% | Total Cell Count [6]: 146 | Population Apoptotic (%) [7]: 57% | Population Fragmented Nuclei (%) [7]: 13% | Population Healthy Nuclei (%) [7]: 58% | Population Hoechst High Intensity Objects (%) [7]: 5% | Population Membrane Permeable-Phenotype (%) [7]: 0% | Population Mitochondria Different-Phenotype (%) [7]: 18% | Population Mitotic Cells (%) [7]: 42% | Population Normal (%) [7]: 94% | Population Pyknosed Nuclei (%) [7]: 28% | Population Tubulin-Different-Phenotype (%) [7]: 63% | Total Cell Count [7]: 130 | Population Apoptotic (%) [8]: 30% | Population Fragmented Nuclei (%) [8]: 35% | Population Healthy Nuclei (%) [8]: 41% | Population Hoechst High Intensity Objects (%) [8]: 8% | Population Membrane Permeable-Phenotype (%) [8]: 22% | Population Mitochondria Different-Phenotype (%) [8]: 24% | Population Mitotic Cells (%) [8]: 69% | Population Normal (%) [8]: 91% | Population Pyknosed Nuclei (%) [8]: 22% | Population Tubulin-Different-Phenotype (%) [8]: 85% | Total Cell Count [8]: 128 | Population Apoptotic (%) [9]: 64% | Population Fragmented Nuclei (%) [9]: 19% | Population Healthy Nuclei (%) [9]: 70% | Population Hoechst High Intensity Objects (%) [9]: 2% | Population Membrane Permeable-Phenotype (%) [9]: 0% | Population Mitochondria Different-Phenotype (%) [9]: 0% | Population Mitotic Cells (%) [9]: 35% | Population Normal (%) [9]: 97% | Population Pyknosed Nuclei (%) [9]: 10% | Population Tubulin-Different-Phenotype (%) [9]: 30% | Total Cell Count [9]: 143 | Population Apoptotic (%) [10]: 36% | Population Fragmented Nuclei (%) [10]: 36% | Population Healthy Nuclei (%) [10]: 49% | Population Hoechst High Intensity Objects (%) [10]: 3% | Population Membrane Permeable-Phenotype (%) [10]: 6% | Population Mitochondria Different-Phenotype (%) [10]: 2% | Population Mitotic Cells (%) [10]: 63% | Population Normal (%) [10]: 96% | Population Pyknosed Nuclei (%) [10]: 14% | Population Tubulin-Different-Phenotype (%) [10]: 41% | Total Cell Count [10]: 157 | Population Apoptotic (%) [11]: 73% | Population Fragmented Nuclei (%) [11]: 22% | Population Healthy Nuclei (%) [11]: 47% | Population Hoechst High Intensity Objects (%) [11]: 8% | Population Membrane Permeable-Phenotype (%) [11]: 0% | Population Mitochondria Different-Phenotype (%) [11]: 25% | Population Mitotic Cells (%) [11]: 26% | Population Normal (%) [11]: 91% | Population Pyknosed Nuclei (%) [11]: 30% | Population Tubulin-Different-Phenotype (%) [11]: 76% | Total Cell Count [11]: 138 | Population Apoptotic (%) [12]: 50% | Population Fragmented Nuclei (%) [12]: 47% | Population Healthy Nuclei (%) [12]: 42% | Population Hoechst High Intensity Objects (%) [12]: 6% | Population Membrane Permeable-Phenotype (%) [12]: 19% | Population Mitochondria Different-Phenotype (%) [12]: 13% | Population Mitotic Cells (%) [12]: 50% | Population Normal (%) [12]: 93% | Population Pyknosed Nuclei (%) [12]: 9% | Population Tubulin-Different-Phenotype (%) [12]: 86% | Total Cell Count [12]: 131
